# Compound activity from PubChem BioAssay.
# NTR1 ag: agonists of human neurotensin receptor NTR1; P30989; NTR1-U2OS beta-arrestin-GFP spot imaging, agonist mode; activation, % at 20 µM; hit rate 0.17% among 330,000;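 active = activation at or above 40% of the spot to cytoplasm intensity ratio, with at least 20 cells analyzed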;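 also: 0% = DMSO without peptide and 100% = 100 nM NTR1 peptide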
# CHO parental Ca: signal in parental CHO cells, OX1R antagonist counter-screen; AID 463079; inhibition, % at 5.6 µM; parental CHO-K1, ATP-induced calcium, Fluo-8 fluorescence; hit rate 0.63% among 330,000;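 active = inhibition above that plate's mean sample inhibition plus 3 SD, cut at about 26% in these data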;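 also: 0% = ATP-challenged DMSO wells and 100% = DMSO wells without ATP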
#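 test system = CHO parental line | reagent = ATP stimulus | measured by = intracellular calcium via Fluo-8 no-wash fluorescent dye | control set = ATP and no-ATP DMSO wells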
# TAAR1 agonist: human TAAR1 agonism | CHO RD-HGA16 TAAR1, Fluo-8 calcium fluorescence; vehicle wells 0%, saturating PEA agonist 100% | activation, % at 3 µM | hit rate 0.99% among 360,000;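 active = activation above the mean activation of all test compounds in the run plus 3 SD, cut at about 38% in these data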
#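 Assay system – CHO-derived RD-HGA16 cells with stable Gα16 and human TAAR1 · Compound dosing – one-point dosing at 3 µM (nominal) · Incubation – 17-24 h seeding, 75 min 37 °C dye, 30 min RT · Measured by – kinetic Fluo-8 calcium fluorescence · Control set – DMSO vehicle as 0%, PEA at EC100 as 100% · Repeats – single well for each compound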
# TAAR1 antagonist: antagonists of human TAAR1; Q96RJ0; CHO RD-HGA16 TAAR1, Fluo-8 calcium fluorescence, antagonist; inhibition, % at 3 µM; hit rate 1.5% among 360,000;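 active = inhibition above a per-plate cutoff, the mean inhibition of test compounds on that plate plus 3 SD, cut at about 49% in these data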;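 also: 0% = DMSO plus EC80 beta-PEA response and 100% = DMSO alone without agonist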
#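 Test system – hTAAR1-expressing CHO RD-HGA16 cells, Gα16-coupled · Reagent – β-PEA at EC80 concentration, post-compound challenge · Compound dosing – 3 µM, single point · Timing – 140 s kinetic read after compound, 140 s after agonist · Detection – Fluo-8 intracellular calcium dye fluorescence, real-time kinetic reads · Control set – DMSO and EC80 PEA controls · Repeats – n of 1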
# OX1R antag-1: human HCRTR1 antagonism. AID 434989. inhibition, % at 5 µM. CHO/OX1R cells, Fluo-8 calcium fluorescence, orexin A. O43613. hit rate 0.43% among 330,000;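 active = inhibition above its plate's threshold, mean inhibition of all tested compounds on the plate plus 3 SD, cut at about 37% in these data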;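 also: 0% = orexin A challenge wells and 100% = SB-334867-A antagonist wells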
# Target sequence (O43613 whole entry, looked up): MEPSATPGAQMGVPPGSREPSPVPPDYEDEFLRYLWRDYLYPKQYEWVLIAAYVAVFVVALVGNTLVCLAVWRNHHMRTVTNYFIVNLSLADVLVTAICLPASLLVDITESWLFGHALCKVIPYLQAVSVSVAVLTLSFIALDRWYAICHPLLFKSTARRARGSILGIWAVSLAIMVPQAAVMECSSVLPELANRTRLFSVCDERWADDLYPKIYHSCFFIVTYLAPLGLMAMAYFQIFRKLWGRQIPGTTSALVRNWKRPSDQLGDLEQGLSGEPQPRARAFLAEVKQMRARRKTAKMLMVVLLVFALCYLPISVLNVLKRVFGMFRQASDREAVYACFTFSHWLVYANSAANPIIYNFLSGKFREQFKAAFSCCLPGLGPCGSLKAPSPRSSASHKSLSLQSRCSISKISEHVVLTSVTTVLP
# OX1R antag-2: antagonists of human orexin 1 receptor (OX1R); O43613; OX1R-expressing cells, FRET antagonist read-out; inhibition, % at 6.6 µM; hit rate 1.8% among 330,000; AID 485270; in the data active = inhibition mostly above about 38%, no sharp cut-off; inactive = mostly below about 40%;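 also: 0% = agonist challenge alone and 100% = reference antagonist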
# TAAR1 ag confirm: confirmation of human TAAR1 agonists. shares compounds with TAAR1 agonist. CHO RD-HGA16 TAAR1, Fluo-8 calcium fluorescence; scaled: DMSO 0%, maximal phenethylamine 100%. activation, % at 3 µM. hit rate 82% among 2,400. AID 651783;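 active = activation above a cutoff set at the run's mean compound activation plus 3 SD, cut at about 39% in these data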
# Ga16 ag counter: nonselective agonist in parental cells, TAAR1 agonist counter-screen; shares compounds with TAAR1 agonist; CHO-Ga16 parental, Fluo-8 calcium fluorescence; normalized to maximal ATP response, DMSO zero; activation, % at 3 µM; hit rate 50% among 2,400;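 active = activation above the run cutoff, the mean activation over all tested wells plus 3 SD, cut at about 12% in these data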;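 also: 0% = DMSO wells and 100% = maximal ATP response on the peak over basal ratio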
# TAAR1 desens: counter-screen for human TAAR1 agonists: agonists that desensitize TAAR1; shares compounds with TAAR1 agonist; CHO RD-HGA16 hTAAR1, Fluo-8 calcium, beta-PEA response inhibition; inhibition, % at 3 µM; hit rate 46% among 2,400; AID 651951;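 active = inhibition above the run cutoff, the mean inhibition of all test compounds plus 3 SD, cut at about 49% in these data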;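 also: beta-PEA stimulus applied at its EC80; loss of beta-PEA calcium signal after compound pretreatment read as receptor desensitization; 0% = DMSO with beta-PEA at EC80 and 100% = DMSO alone without agonist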
# Ga16 antag count: counter-screen for TAAR1 agonists: nonselective Ga16 antagonists; shares compounds with TAAR1 agonist; CHO-Ga16 ATP-induced calcium, Fluo-8 fluorescence; inhibition, % at 3 µM; hit rate 39% among 2,400; AID 651952;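 active = inhibition above the plate's mean compound inhibition plus 3 SD, computed per plate, cut at about 22% in these data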;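 also: 0% = EC80 ATP with DMSO and 100% = DMSO wells without ATP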
# Active calls of the source: *; . = not tested or not shown. Shown are actives, neighbours in structure and some others; about 4% of the full set was active somewhere.
SMILES,NTR1 ag,CHO parental Ca,TAAR1 agonist,TAAR1 antagonist,OX1R antag-1,OX1R antag-2,TAAR1 ag confirm,Ga16 ag counter,TAAR1 desens,Ga16 antag count
O=C(O)c1ccc(-c2ccc(/C=N/Nc3ccc([N+](=O)[O-])cc3)o2)cc1,5,64*,131*,82*,77*,-1,86*,66*,88*,70*
Cc1[nH]c2ccccc2c1CC(=O)Nc1ccc(Nc2ccncc2)cc1,.,.,3,-16,.,.,.,.,.,.
O=C1[C@@H]2CSCCS(=O)(=O)N2C(=O)N1C1CCCCC1,.,.,2,5,.,.,.,.,.,.
O=c1c2cnn(-c3ccc(F)cc3)c2ncn1Cc1ccccc1,0,-3,43*,50*,-20,0,4,4,6,12
Cc1cc2nc3n(c2cc1C)CC1CC(C(=O)NCCc2cccs2)N(C)C31 (stereo unspecified),-1,-8,101*,69*,-8,23,81*,2,71*,8
CCCCOc1ccc(C(=O)Nc2ccc(N3CCN(C)CC3)cc2)cc1,1,-11,48*,23,-5,23,68*,3,68*,18
CCOC(=O)C1=C(C(=O)OCC)C2N(Cc3ccc(Br)cc3)c3ccccc3[C@@]23C[C@@H](C(=O)OC)N(S(=O)(=O)c2ccc(C(F)(F)F)cc2)C3=N1 (stereo partly specified),.,.,2,-27,.,.,.,.,.,.
Cc1ccc(NS(=O)(=O)c2ccc(C(=O)N3CC(C)CC(C)C3)cc2)cc1 (stereo unspecified),11,64*,141*,102*,63*,0,128*,91*,106*,89*
CCCNC(=O)COC(=O)c1cccnc1Nc1ccccc1F,-2,-11,-2,-13,-3,34,.,.,.,.
COc1ccccc1C(=O)NNC(=S)NC(=O)c1sc2ccccc2c1Cl,6,-6,145*,80*,-5,6,140*,118*,106*,94*
CCOC(=O)CC1C(=O)NCCN1C(=O)c1ccc(Cl)cc1Cl (stereo unspecified),-2,-7,73*,-2,-9,-7,3,-1,-3,11
Cn1cc(-c2coc3c(C(=O)Nc4ccccc4)cccc23)cn1,.,.,5,16,.,.,.,.,.,.
CCN(CC)C(=O)Oc1nnc(SC(C)C)n1-c1ccc(Cl)cc1,0,-15,0,5,-15,5,.,.,.,.
Cc1ccc(-n2sc3ccccc3c2=O)cc1S(=O)(=O)N1CCCCC1,1,11,70*,16,8,18,17,14*,17,16
OC(CNCCc1ccccc1)c1ccccc1 (stereo unspecified),-1,-11,53*,1,-22,8,31,1,12,10
CC(=O)N1CCN(c2ccc(N3CCN(C(C)=O)[C@H](C)C3)c(C)c2)[C@H](C)C1,.,.,2,-18,.,.,.,.,.,.
CC(C)[C@H](NC(=O)C1CC1)C(=O)N1CCC[C@H]1C(=O)NCCc1ccccc1Cl,.,.,62*,69*,.,.,92*,2,90*,-2
Clc1ccc(CSc2ncnc3c2ncn3C2CCCCO2)cc1 (stereo unspecified),.,.,64*,37,.,.,15,11,10,14
Cc1cc2cc(CNC(=O)c3cccc([N+](=O)[O-])c3)ccc2n1C,-2,-5,0,0,-11,20,.,.,.,.
COc1ccc(C(=O)Nc2ccccc2C(=O)O)cc1Cl,2,3,15,-32,-2,18,.,.,.,.
COC(=O)C1=C(C(=O)OC)C2CCCC1C1N=NN(c3ccccc3)C21 (stereo unspecified),.,.,0,-3,.,.,.,.,.,.
CCC(C)(C)n1nnnc1C(c1ccc(O)cc1)N1CCc2ccccc2C1 (stereo unspecified),-1,5,98*,84*,-21,7,93*,4,86*,15
CC(=NCCc1ccccc1)C1=C(O)CCC1=O,-2,-9,105*,74*,-14,5,98*,1,73*,8
CC(C)(C)CN1CCNC(=O)C1CC(=O)NCCc1ccccc1F (stereo unspecified),-1,-36,.,.,-30,20,.,2,.,5
S=C(NCCc1ccccc1)Nc1c(Cl)cccc1Cl,1,-23,68*,36,-36,17,78*,0,80*,9
SMILES,NTR1 ag,CHO parental Ca,TAAR1 agonist,TAAR1 antagonist,OX1R antag-1,OX1R antag-2,TAAR1 ag confirm,Ga16 ag counter,TAAR1 desens,Ga16 antag count
COc1ccc2c(c1O)C(=O)c1ccccc1C2=O,2,-3,.,.,-2,9,.,.,.,.
O=C(CC1CCCC1)NNC(=O)c1ccc(Br)cc1,2,-3,2,3,-9,4,.,.,.,.
C[C@H](O)[C@@H]1CN2CCc3c([nH]c4ccc(-c5ccc6c(c5)OCO6)cc34)[C@@H]2C[C@@H]1N(C)C(=O)NC1CCCCC1,.,.,2,9,.,.,.,.,.,.
O=C(N/N=C/c1cccc(O)c1)c1ccc(COc2cccc3cccnc23)cc1,0,-21,19,10,-21,14,.,.,.,.
O=C(NC1(C(=O)O)CCCC1)c1ccccc1,.,.,2,-17,.,.,.,.,.,.
CCOc1ccc(-n2c(=S)sc3c(=O)[nH]c(SCC(=O)NCc4ccco4)nc32)cc1,2,0,10,-5,12,18,.,.,.,.
O=C(CCN1CCC(c2ccccc2)C1)c1cccs1 (stereo unspecified),0,-7,100*,92*,-4,3,100*,8,95*,6
COc1ccc(N=Cc2sc(O)c3ccccc23)cc1,0,46*,84*,64*,67*,26,46*,72*,53*,69*
O=[N+]([O-])c1ccc2nonc2c1Nc1ccccc1,0,-7,78*,24,-5,27*,5,1,-6,1
CN(CCc1ccccc1)C(C(=O)Nc1ccc2c(c1)OCCO2)c1ccnc2ccccc12 (stereo unspecified),.,.,61*,53*,.,.,78*,7,42,12
CN(C)CCNc1ncnc2c1ncn2[C@H]1CN(CCc2ccccc2)C[C@@H](CO)O1,.,.,58*,-16,.,.,48*,-1,7,4
